Source: ChEMBL document CHEMBL3102822, “Synthesis, biological evaluation and molecular docking studies of benzyloxyacetohydroxamic acids as LpxC inhibitors” (Bioorg Med Chem, 2014)
pIC50, pKi: −log10 of the molar value. The source made the active and inactive calls. The calls are words filed in the database; no cut-off is given here.

Legend:
[1] = target: T1, UDP-3-O-acyl-N-acetylglucosamine deacetylase (Escherichia coli K-12, UniProt P0A725); experiment: Inhibition of Escherichia coli LpxC using UDP-3-O-[(R)-3-hydroxymyristoyl]-N-acetylglucosamine as substrate incubated for 30 mins prior to enzyme addition by fluorescence assay
T1 sequence (P0A725 whole entry): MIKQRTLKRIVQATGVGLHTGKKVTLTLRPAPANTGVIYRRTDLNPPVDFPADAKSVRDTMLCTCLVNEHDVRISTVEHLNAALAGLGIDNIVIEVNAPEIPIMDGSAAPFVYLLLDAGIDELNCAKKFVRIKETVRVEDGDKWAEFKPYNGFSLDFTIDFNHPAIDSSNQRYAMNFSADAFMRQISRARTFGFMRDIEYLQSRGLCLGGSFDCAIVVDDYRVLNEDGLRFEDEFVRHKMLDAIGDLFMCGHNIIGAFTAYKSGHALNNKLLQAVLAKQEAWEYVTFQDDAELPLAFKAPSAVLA

Escherichia coli [2] = experiment: Antimicrobial activity against Escherichia coli BL21(DE3) at 10 mM after overnight incubation by agar disc diffusion method; assay type: functional; settings: read-out: DIZ
In short: (§1)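 Strains grown overnight in LB broth at 37 °C, 200 rpm; 150 µL overnight suspension spread on LB agar. 15 µL of compound (10 mM stock in DMSO) applied to 6 mm filter paper discs; DMSO negative and CHIR-090 positive controls. Plates incubated overnight at 37 °C; zone of inhibition diameter measured, mean ± SD of three independent experiments.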

Escherichia coli [3] = experiment: Antimicrobial activity against Escherichia coli D22 at 10 mM after overnight incubation by agar disc diffusion method; assay type: functional; settings: read-out: DIZ; in short: as §1
[4] = target: T2, UDP-3-O-acyl-N-acetylglucosamine deacetylase (Escherichia coli K-12) (UniProt P0A725); experiment: Inhibition of Escherichia coli LpxC using UDP-3-O-[(R)-3-hydroxymyristoyl]-N-acetylglucosamine as substrate up to 200 uM incubated for 30 mins prior to enzyme addition by fluorescence assay
T2 sequence (whole entry): T1 sequence (P0A725 whole entry)
In short: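 Purified E. coli LpxC (stored in 50 mM Bis/Tris pH 6.0, 150 mM NaCl). 40 mM MES pH 6.0 with 25 µM substrate, 80 µM DTT, 0.02% Brij 35; inhibitors in DMSO, 0.2 nM–200 µM, 30 min at 37 °C shaking before adding 500 ng enzyme. Stopped with NaOH, neutralized with acetic acid; product derivatized with o-phthaldialdehyde-2-mercaptoethanol in borax, fluorescence ex 340/em 460 nm. IC50 converted to Ki by Cheng-Prusoff (KM 4 µM); mean ± SD, n=3.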

| pIC50 [1] | inhibition [4] | Compound | pKi [1] | zone of inhibition at 10000 µM (Escherichia coli [2]) | zone of inhibition at 10000 µM (Escherichia coli [3]) |
| --- | --- | --- | --- | --- | --- |
| < 3.70 | inactive | O=C(CO[C@H](CO)c1ccc(Br)cc1)NO | – | < 6 mm | < 6 mm |
| < 3.70 | – | O=C(NO)[C@H]1O[C@@H](c2ccc(C#Cc3ccc(CN4CCOCC4)cc3)cc2)[C@@H](O)[C@H]1O | – | < 6 mm | 13.1 mm |
| – | – | C[C@@H](O)[C@H](NC(=O)c1ccc(C#Cc2ccc(CN3CCOCC3)cc2)cc1)C(=O)NO | – | 24.6 mm | 30.3 mm |
| < 3.70 | inactive | C#Cc1ccc([C@@H](CO)OCC(=O)NO)cc1 | – | < 6 mm | < 6 mm |
| < 3.70 | – | O=C(CO[C@@H](CO)c1ccc(Br)cc1)NO | – | < 6 mm | < 6 mm |
| < 3.70 | inactive | C[Si](C)(C)C#Cc1ccc([C@@H](CO)OCC(=O)NO)cc1 | – | < 6 mm | 7.5 mm |
| < 3.70 | – | C[Si](C)(C)C#Cc1ccc([C@H](CO)OCC(=O)NO)cc1 | – | 7.1 mm | 7.2 mm |
| < 3.70 | – | C#Cc1ccc([C@H](CO)OCC(=O)NO)cc1 | – | < 6 mm | < 6 mm |
| < 3.70 | – | O=C(CO[C@@H](CO)c1ccccc1)NO | – | < 6 mm | < 6 mm |
| < 3.70 | – | O=C(COCc1ccc(C#Cc2ccccc2)cc1)NO | – | 10.6 mm | 13.2 mm |
| < 3.70 | – | O=C(CO[C@H](CO)c1ccccc1)NO | – | < 6 mm | < 6 mm |

| Compound | pIC50 [1] | inhibition [4] | pKi [1] | zone of inhibition at 10000 µM (Escherichia coli [2]) | zone of inhibition at 10000 µM (Escherichia coli [3]) |
| --- | --- | --- | --- | --- | --- |
| O=C(CO[C@H](CO)c1ccc(C#Cc2ccc(CN3CCOCC3)cc2)cc1)NO | 6.16 | – | 7.02 | 13.4 mm | 21.2 mm |
| O=C(CO[C@@H](CO)c1ccc(C#Cc2ccc(CN3CCOCC3)cc2)cc1)NO | 3.70 | – | 4.56 | 8.7 mm | 12.3 mm |
| O=C(CO[C@@H](CO)c1ccc(C#Cc2ccccc2)cc1)NO | 4.50 | – | 5.36 | 9.1 mm | 13 mm |
| O=C(COCc1ccc(C#Cc2ccc(CN3CCOCC3)cc2)cc1)NO | 4.98 | – | 5.84 | 16.5 mm | 20.3 mm |
| O=C(CO[C@H](CO)c1ccc(C#Cc2ccccc2)cc1)NO | 6.32 | – | 7.18 | 9.5 mm | 20.5 mm |
| O=C(NO)[C@H](CO)O[C@H](CO)c1ccc(C#Cc2ccc(CN3CCOCC3)cc2)cc1 | 5.59 | – | 6.45 | 9 mm | 20.8 mm |
